# Measured values taken from ChEMBL document CHEMBL1212766, “Dose escalation study of the safety, tolerability, and pharmacokinetics of nemonoxacin (TG-873870), a novel potent broad-spectrum nonfluorinated quinolone, in healthy volunteers” (Antimicrob Agents Chemother, 2010).
# Tests used:
# Homo sapiens [1] = experiment: Terminal volume of distribution in healthy human at 50 mg, po administered as single dose; details: in vivo
# Homo sapiens [2] = experiment: Clearance in healthy human at 500 mg, po administered as single dose; details: in vivo
# Streptococcus pneumoniae [3] = experiment: Ratio of fCmax to MIC90 for ciprofloxacin-resistant Streptococcus pneumoniae; format: functional
# In short: (§1)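 Fasted healthy adults got a single oral 500 mg dose with 240 ml water. Plasma was sampled predose to 96 h and assayed by LC-MS/MS (5–5,000 ng/ml). Cmax was read from individual profiles, and AUC0-∞ came from linear trapezoid plus extrapolation. Free fraction was measured by ultrafiltration (30,000 MWCO) of 0.5 and 6 h plasma. Free exposure was divided by the isolate MIC90.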
# Homo sapiens [4] = experiment: Toxicity in healthy human assessed as occurrence of contact dermatitis at 500 […], po; format: organism-based; design: route oral; details: in vivo
# [5] = Cmax in healthy human at 250 mg, po administered as single dose; details: in vivo
# Homo sapiens [6] = experiment: Toxicity in healthy human assessed as occurrence of abdominal pain at 500 […], po; format: organism-based, Abdomen; design: route oral; details: in vivo
# In short: (§2)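 Double-blind, placebo-controlled single ascending oral dose; two placebo and six active subjects per cohort. Adverse events were recorded throughout the dosing period and at follow-up, with confinement to 96 h after dosing. Results are reported as number and percentage of subjects with the event (n/N × 100).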
# Homo sapiens [7] = experiment: Toxicity in healthy human assessed as occurrence of oral hypoesthesia at 250 […], po; format: organism-based; design: route oral; details: in vivo
# Homo sapiens [8] = experiment: Toxicity in healthy human assessed as occurrence of pruritus at 50 […], po; format: organism-based; design: route oral; details: in vivo
# [9] = Terminal phase elimination half-life in healthy human at 500 […], po administered single dose; format: ADME, organism-based; design: route oral; details: in vivo
# In short: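 After one fasted oral dose (six healthy subjects per cohort), plasma was sampled from 0.5 to 96 h and assayed by LC-MS/MS (LLOQ 5 ng/ml). λz came from least-squares regression on at least the last three log-concentration points, and t1/2 = 0.693/λz. Values are means (SD).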
# [10] = Tmax in healthy human at 25 mg, po administered as single dose; details: in vivo
# [11] = Renal clearance in healthy human at 25 mg, po administered as single dose; details: in vivo, read-out: CL_renal (converted)
# Streptococcus pneumoniae [12] = experiment: Antimicrobial activity against Streptococcus pneumoniae; format: functional
# Staphylococcus aureus [13] = experiment: Antimicrobial activity against methicillin-sensitive Staphylococcus aureus; format: functional
# Homo sapiens [14] = experiment: AUC (0 to infinity) in healthy human at 25 […], po administered as single dose; format: ADME, organism-based, Plasma; design: time infinity, route oral; details: in vivo
# Homo sapiens [15] = experiment: Toxicity in healthy human assessed as occurrence of contact dermatitis at 50 […], po; format: organism-based; design: route oral; details: in vivo
# In short: (§3)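 Randomized, double-blind, placebo-controlled single ascending oral doses in healthy volunteers (cohorts of 6 active, 2 placebo; 25–1,500 mg). After a 10-h fast, dose given with 240 ml water; fasting continued 4 h. Subjects were confined to 96 h postdose. AEs were recorded throughout dosing and at follow-up, reported as number and percentage of subjects with events per treatment.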
# Homo sapiens [16] = experiment: Toxicity in healthy human assessed as occurrence of pruritus at 250 […], po; format: organism-based; design: route oral; details: in vivo
# Streptococcus pneumoniae [17] = experiment: Antimicrobial activity against penicillin-sensitive Streptococcus pneumoniae; format: functional
# Homo sapiens [18] = experiment: Toxicity in healthy human assessed as occurrence of abdominal pain at 1000 […], po; format: organism-based, Abdomen; design: route oral; details: in vivo
# In short: as §2
# Staphylococcus aureus [19] = experiment: Ratio of fCmax to MIC90 for methicillin-sensitive Staphylococcus aureus; format: functional
# In short: as §1
# Homo sapiens [20] = experiment: AUC (0 to infinity) in healthy human at 125 […], po administered as single dose; format: ADME, organism-based, Plasma; design: time infinity, route oral; details: in vivo
# Homo sapiens [21] = experiment: Terminal volume of distribution in healthy human at 25 mg, po administered as single dose; details: in vivo
# Homo sapiens [22] = experiment: Terminal volume of distribution in healthy human at 1000 mg, po administered as single dose; details: in vivo
# Homo sapiens [23] = experiment: AUC (0 to infinity) in healthy human at 250 […], po administered as single dose; format: ADME, organism-based, Plasma; design: time infinity, route oral; details: in vivo
# Homo sapiens [24] = experiment: Toxicity in healthy human assessed as occurrence of nausea at 25 […], po; format: organism-based; design: route oral; details: in vivo
# Streptococcus pneumoniae [25] = experiment: Ratio of fAUC to MIC90 for Streptococcus pneumoniae; format: functional
# In short: as §1
# Homo sapiens [26] = experiment: Toxicity in healthy human assessed as occurrence of contact dermatitis at 1500 […], po; format: organism-based; design: route oral; details: in vivo
# In short: as §3
# Homo sapiens [27] = experiment: Toxicity in healthy human assessed as occurrence of erythema at 1500 […], po; format: organism-based; design: route oral; details: in vivo
# Homo sapiens [28] = experiment: Toxicity in healthy human assessed as occurrence of oral hypoesthesia at 500 […], po; format: organism-based; design: route oral; details: in vivo
# [29] = Clearance in healthy human assessed as recovery of unchanged drug in urine at 500 mg, po administered as single dose; details: read-out: Recovered in urine
# Staphylococcus aureus [30] = experiment: Ratio of fAUC to MIC90 for methicillin-resistant Staphylococcus aureus; format: functional
# In short: as §1
# Homo sapiens [31] = experiment: Toxicity in healthy human assessed as occurrence of pruritus at 1500 […], po; format: organism-based; design: route oral; details: in vivo
# [32] = Terminal phase elimination half-life in healthy human at 1500 mg, po administered single dose; details: in vivo
# Homo sapiens [33] = experiment: Toxicity in healthy human assessed as occurrence of oral hypoesthesia at 125 […], po; format: organism-based; design: route oral; details: in vivo
# Homo sapiens [34] = experiment: Toxicity in healthy human assessed as occurrence of pruritus at 25 […], po; format: organism-based; design: route oral; details: in vivo
# Homo sapiens [35] = experiment: Toxicity in healthy human assessed as occurrence of oral hypoesthesia at 1000 […], po; format: organism-based; design: route oral; details: in vivo
# Homo sapiens [36] = experiment: Toxicity in healthy human assessed as occurrence of erythema at 1000 […], po; format: organism-based; design: route oral; details: in vivo
# [37] = Clearance in healthy human assessed as recovery of unchanged drug in urine at 50 […], po administered as single dose; format: ADME, organism-based; design: route oral; details: read-out: Recovered in urine
# In short: (§4)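 Healthy volunteers, six on drug per cohort, fasted 10 h and given one oral dose with 240 ml water, then fasted 4 h more. Urine was pooled over intervals from 0-2 to 72-96 h and stored at about −70°C. Drug was measured by solid-phase extraction and LC-MS/MS (LLOQ 200 ng/ml), giving the percent of dose recovered unchanged. Values are means (SD).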
# [38] = Clearance in healthy human assessed as recovery of unchanged drug in urine at 1500 […], po administered as single dose; format: ADME, organism-based; design: route oral; details: read-out: Recovered in urine
# In short: as §4
# Homo sapiens [39] = experiment: AUC (0 to infinity) in healthy human at 500 […], po administered as single dose; format: ADME, organism-based, Plasma; design: time infinity, route oral; details: in vivo
# [40] = Renal clearance in healthy human at 125 mg, po administered as single dose; details: in vivo, read-out: CL_renal (converted)
# Homo sapiens [41] = experiment: Toxicity in healthy human assessed as occurrence of pustular rashes at 1000 […], po; format: organism-based; design: route oral; details: in vivo
# Homo sapiens [42] = experiment: Toxicity in healthy human assessed as occurrence of ear pain at 1500 […], po; format: organism-based; design: route oral; details: in vivo
# Homo sapiens [43] = experiment: Toxicity in healthy human assessed as occurrence of erythema at 125 […], po; format: organism-based; design: route oral; details: in vivo
compound,measurement,setting,value
COc1c(N2C[C@@H](C)C[C@H](N)C2)ccc2c(=O)c(C(=O)O)cn(C3CC3)c12 [NEMONOXACIN],Vbeta,Homo sapiens [1],2.78 L/kg
same,CL,Homo sapiens [2],3.3 mL/min/kg
same,Ratio,Streptococcus pneumoniae [3],24
same,Activity,Homo sapiens [4],0%
same,Cmax,[5],2400 ng/mL
same,Activity,Homo sapiens [6],0%
same,Activity,Homo sapiens [7],0%
same,Activity,Homo sapiens [8],17%
same,half-life,[9],14.8 h
same,Tmax,[10],0.92 h
same,CL renal,[11],3 mL/min/kg
same,MIC90,Streptococcus pneumoniae [12],0.015 µg/mL
same,MIC90,Staphylococcus aureus [13],0.12 µg/mL
same,AUC,Homo sapiens [14],1190 ng·h/mL
same,Activity,Homo sapiens [15],0%
same,Activity,Homo sapiens [16],0%
same,MIC90,Streptococcus pneumoniae [17],0.015 µg/mL
same,Activity,Homo sapiens [18],0%
same,Ratio,Staphylococcus aureus [19],24
same,AUC,Homo sapiens [20],7670 ng·h/mL
same,Vbeta,Homo sapiens [21],4.21 L/kg
same,Vbeta,Homo sapiens [22],5.28 L/kg
same,AUC,Homo sapiens [23],15450 ng·h/mL
same,Activity,Homo sapiens [24],0%
same,Ratio,Streptococcus pneumoniae [25],1812
same,Activity,Homo sapiens [26],0%
same,Activity,Homo sapiens [27],50%
same,Activity,Homo sapiens [28],0%
same,dose excreted,[29],34.1%
same,Ratio,Staphylococcus aureus [30],453
same,Activity,Homo sapiens [31],50%
same,half-life,[32],13 h
same,Activity,Homo sapiens [33],0%
same,Activity,Homo sapiens [34],0%
same,Activity,Homo sapiens [35],17%
same,Activity,Homo sapiens [36],17%
same,dose excreted,[37],51.1%
same,dose excreted,[38],37.6%
same,AUC,Homo sapiens [39],32360 ng·h/mL
same,CL renal,[40],1.33 mL/min/kg
same,Activity,Homo sapiens [41],0%
same,Activity,Homo sapiens [42],0%
same,Activity,Homo sapiens [43],0%
